Bioassay records (PubChem BioAssay)
Shown are actives, neighbours in structure and some others; about 2.7% of the full set was active somewhere.
Rpn11 block: Rpn11 (human) deubiquitinase inhibition | human 26S proteasome, Ub4-pepOG fluorescence polarization; 20S core pre-blocked with epoxomicin | inhibition, % at 20 µM | hit rate 0.59% among 360,000;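 active = inhibition at 20 µM, scaled to each plate's controls, above about 33%, limit read from the data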
TPT1 inhibitor: C. albicans TPT1 enzyme inhibition; recombinant caTPT1, FP RNA substrate dephosphorylation; inhibition, % at 5 µM; hit rate 0.81% among 300,000; AID 1962;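 active = inhibition above the mean of all tested compounds plus 3 SD, set per screening campaign, cut at about 24% in these data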
NadD inh: blocks S. aureus nicotinate mononucleotide adenylyltransferase; inhibition, % at 20 µM; purified NadD enzyme, colorimetric absorbance read-out; AID 602399; hit rate 0.78% among 360,000; in the data active = inhibition above about 26%
HNF4A DNA FP: change in binding of human HNF4 alpha to DNA; P41235; HNF4a-FITC DNA binding, fluorescence polarization, 1 h; activity change, % at 10 µM; hit rate 0.3% among 360,000; in the data active = activity change above about 30%, passing the limit was not always enough
CSN inh: blocks human CSN-mediated cullin deneddylation | Purified CSN, SCF-Nedd8-OG deneddylation, fluorescence polarization | hit rate 0.38% among 360,000 | AID 651999 | inhibition, % at 12.5 µM;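 active = pattern-corrected inhibition above about 35%, with an unprinted fluorescence ratio check between 0.5 and 1.5, limit read from the data, passing the limit was not always enough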
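assay system = purified human Csn5 enzyme expressed in HEK293T cells | amount = 0.24 nM enzyme | buffer or medium = Tris/NaCl/DTT buffer, pH 7.5 | reagent = 10 nM SCFSkp2-Nedd8OG | compound = one concentration, 12.5 µM, 0.25% DMSO | times = 90 min reaction at room temperature | signal = FP | read-out basis = % inhibition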
PP1 counter: blocks human PP1-alpha phosphatase, a PP5 counter-screen. P62136. purified PP1alpha, OMFP fluorescence. inhibition, % at 6.7 µM. hit rate 0.9% among 320,000. AID 2235;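 active = inhibition above the mean inhibition of all tested compounds plus 3 SD, computed separately for each screening campaign, cut at about 15% in these data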
Target sequence (P62136 whole entry, looked up): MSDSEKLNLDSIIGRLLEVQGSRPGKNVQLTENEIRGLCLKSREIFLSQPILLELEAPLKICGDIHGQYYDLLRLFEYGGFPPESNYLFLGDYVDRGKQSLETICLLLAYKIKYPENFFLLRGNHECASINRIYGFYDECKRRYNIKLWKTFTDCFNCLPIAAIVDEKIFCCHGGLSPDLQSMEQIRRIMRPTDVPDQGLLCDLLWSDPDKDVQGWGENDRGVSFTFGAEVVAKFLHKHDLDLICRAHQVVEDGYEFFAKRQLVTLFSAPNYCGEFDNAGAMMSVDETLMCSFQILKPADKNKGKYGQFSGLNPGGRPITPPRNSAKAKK
PP1 inh confirm: human PP1 phosphatase inhibition, confirmation; shares compounds with PP1 counter; purified PP1alpha, OMFP substrate fluorescence; inhibition, % at 6.7 µM; hit rate 52% among 1,900; AID 2358;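 active = mean PP1 inhibition above a set limit taken from the earlier primary screen, cut at about 15% in these data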
PP5 counter: inhibits human PP5 phosphatase in PP1 counter-screen; hit rate 4% among 1,900; shares compounds with PP1 counter; purified PP5c, OMFP fluorescence; AID 2360; inhibition, % at 6.7 µM;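 active = mean PP5 inhibition over triplicate wells above about 9.5% taken from the earlier PP1 screen, limit read from the data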
Large screens that a line does not name were inactive (follow-up assays come after a bar, where shown); ! = not active in a repeat.

COc1ccc(C2=NOC(C)(c3nnc(-c4ccccc4)o3)C2)cc1 (centres undefined)	none
C/C(=N\NC(=O)COc1ccc(C)cc1Br)c1cc([N+](=O)[O-])cs1	PP1 counter 22 | PP1 inh confirm 23 | PP5 counter inactive
CCC(=O)c1ccc(OCC(=O)Nc2nc(-c3cccnc3)cs2)cc1	PP1 counter 18 | PP1 inh confirm 29 | PP5 counter inactive
O=C(O)COc1ccccc1C=NNc1ccc([N+](=O)[O-])cc1S(=O)(=O)Nc1ccc(Cl)cc1	none (no result: TPT1 inhibitor, PP1 counter)
N#Cc1c(-c2c(Cl)cccc2Cl)noc1/C=C/Nc1ccc(C(=O)O)cc1	none
Clc1ccccc1C(c1ccccc1)(c1ccccc1)n1ccnc1	PP1 counter 18.3 | PP1 inh confirm inactive | PP5 counter inactive
Cc1cc(C)cc(OCC(=O)N(C)CC(=O)Nc2ccc(N3CCOCC3)cc2)c1	none (no result: TPT1 inhibitor, PP1 counter)
O=C(CSc1nnc(-c2ccc(O)cc2)n1Cc1ccco1)c1cccs1	PP1 counter 29.7 | PP1 inh confirm inactive | PP5 counter inactive
COc1ccc(-c2c(C(F)(F)F)[nH]n3c(=O)cc(-c4ccccc4)nc23)cc1	PP1 counter 25 | PP1 inh confirm 42 | PP5 counter inactive
COc1cnc(-c2ccccn2)nc1Oc1ccc(Cl)cc1	PP1 counter 58 | PP1 inh confirm 39 | PP5 counter inactive
COc1cccc(NC(=O)c2ccccc2)c1	none
COc1cc(/C=C2\SC(N)=NC2=O)ccc1OCC(=O)Nc1ccc(C)cc1	PP1 counter 20.9 | PP1 inh confirm 18.5 | PP5 counter inactive
Oc1cccc2ccc(/C=C/c3ccccc3Cl)nc12	PP1 counter 19 | PP1 inh confirm inactive | PP5 counter inactive
CCC1=NN2C(=N)/C(=C\c3ccc(OCCOc4ccccc4)c(OC)c3)C(=O)N=C2S1	none (no result: Rpn11 block, NadD inh, HNF4A DNA FP, CSN inh)
CC(C)C[C@@H](COCc1ccc([N+](=O)[O-])cc1)N1CCN(C(=O)c2ccc(C(F)(F)F)cc2)CCC1=O	none (no result: Rpn11 block, TPT1 inhibitor, PP1 counter)
Cc1ccc(OCCC(=O)Nc2cc(S(=O)(=O)N3CCOCC3)ccc2N2CCCC2)cc1	none (no result: TPT1 inhibitor, PP1 counter)
Cc1cccc(CSc2ccc3nnc(-c4ccccn4)n3n2)c1	PP1 counter 18.8 | PP1 inh confirm inactive | PP5 counter inactive
CCc1ccccc1OCC(=O)Nc1nc(-c2cccnc2)cs1	PP1 counter 45 | PP1 inh confirm 44 | PP5 counter inactive
S=c1nc(NCc2cccc(Cl)c2)c2ccccc2[nH]1	none
Cc1ccccc1NC(=O)CN1C(=O)NC2(CCc3ccccc32)C1=O (centres undefined)	none (no result: TPT1 inhibitor)
CCOC(=O)CSc1nnc(-c2ccc(OC)cc2)n1CC	none
COc1ccc(Cc2c(-c3cccc(Cl)c3)nc3c(C)cc(Br)cn23)c(C)c1	none (no result: TPT1 inhibitor, PP1 counter)
COc1ccc(/C=N/Nc2nc(C(=O)O)cs2)cc1	PP1 counter 20 | PP1 inh confirm inactive | PP5 counter inactive
O=P(O)(O)CP(=O)(O)O	PP1 counter 25 (no result: Rpn11 block, NadD inh, HNF4A DNA FP, CSN inh) | PP1 inh confirm 38 | PP5 counter inactive
Cc1ccc(Cn2cc(S(=O)(=O)c3ccc(C(C)C)cc3)c(=O)c3cc4c(cc32)OCO4)cc1	PP1 counter 18 | PP1 inh confirm 18 | PP5 counter inactive
N#Cc1ccc(-c2ccc(OCC(=O)NN=Cc3ccncc3)cc2)cc1	none (no result: TPT1 inhibitor, PP1 counter)
CCCCc1ccc(-c2nc(NC(=O)C3C4CCC(O4)C3C(=O)O)sc2C)cc1 (centres undefined)	PP1 counter 75 (no result: Rpn11 block, NadD inh, HNF4A DNA FP, CSN inh) | PP1 inh confirm 35 | PP5 counter 40
CN(C)c1ccc(/C=C2/NC(=O)NC2=O)cc1	none
CCN1CCN(Cc2ccc(NC(=O)c3cc(NC(=O)C4=NN(c5ccccc5)C(=O)C4)cc(OC)c3)cc2C(F)(F)F)CC1	NadD inh 33, PP1 counter 18 | PP1 inh confirm inactive | PP5 counter inactive
CCN1CCN(Cc2ccc(NC(=O)c3ccc(C)c(NC(=O)C4=NN(c5ccccc5)C(=O)C4)c3)cc2C(F)(F)F)CC1	NadD inh 40!, PP1 counter 18 | PP1 inh confirm inactive | PP5 counter inactive
